# Experimental data: ChEMBL document CHEMBL3124926, “Identification of highly efficacious glucocorticoid receptor agonists with a potential for reduced clinical bone side effects” (J Med Chem, 2014)
# Assays:
# [1] = target: T1, Glucocorticoid receptor (Homo sapiens, UniProt P04150); test: Competitive binding affinity to glucocorticoid receptor (unknown origin) expressed in baculovirus-infected cell system after 1 hr by fluorescence polarization assay in presence of tetramethylrhodamine-labeled dexamethasone
# T1 sequence (P04150 whole entry): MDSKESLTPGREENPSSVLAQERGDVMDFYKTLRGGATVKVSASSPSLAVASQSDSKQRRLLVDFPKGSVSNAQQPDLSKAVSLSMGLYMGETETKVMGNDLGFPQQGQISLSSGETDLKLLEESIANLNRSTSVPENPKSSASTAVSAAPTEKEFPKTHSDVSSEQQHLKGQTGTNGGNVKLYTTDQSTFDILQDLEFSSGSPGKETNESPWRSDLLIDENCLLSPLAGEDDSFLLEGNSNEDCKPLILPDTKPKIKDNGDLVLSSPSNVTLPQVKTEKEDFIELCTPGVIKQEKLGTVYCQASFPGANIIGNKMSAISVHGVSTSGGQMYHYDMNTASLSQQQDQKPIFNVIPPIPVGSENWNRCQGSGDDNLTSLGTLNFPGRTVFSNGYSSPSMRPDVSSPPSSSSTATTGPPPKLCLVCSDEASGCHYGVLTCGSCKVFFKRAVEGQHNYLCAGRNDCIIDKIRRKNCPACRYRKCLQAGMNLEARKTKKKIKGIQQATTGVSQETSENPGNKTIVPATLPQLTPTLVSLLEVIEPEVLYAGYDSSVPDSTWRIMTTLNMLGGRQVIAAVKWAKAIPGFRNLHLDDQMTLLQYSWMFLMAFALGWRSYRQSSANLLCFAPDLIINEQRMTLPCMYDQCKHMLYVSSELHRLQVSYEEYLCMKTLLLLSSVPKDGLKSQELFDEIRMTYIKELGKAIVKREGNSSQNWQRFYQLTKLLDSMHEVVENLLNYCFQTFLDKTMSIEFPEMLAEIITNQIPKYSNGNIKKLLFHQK
# Procedure, shortened: (§1)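 Lysates of baculovirus-infected insect cells co-expressing receptor with HSP-70, HSP-90 and p23 (GR diluted 300-fold, MR 17-fold). Probe 5 nM tetramethylrhodamine-dexamethasone in TES/KCl/molybdate/EDTA/CHAPS/glycerol/DTT buffer, pH 7.4, 1% DMSO. 1 h at room temperature in the dark; fluorescence polarization read (ex 550/em 580 nm). Background set with 2 μM dexamethasone. IC50 from duplicate 11-point curves, four-parameter fit, mean of at least two determinations.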
# [2] = target: T2, Glucocorticoid receptor (Homo sapiens) (UniProt P04150); test: Transrepression activity at glucocorticoid receptor in human fibroblasts assessed as inhibition of IL-1-induced IL-6 production at 2 uM after 18 to 24 hrs relative to dexomethasone
# T2 sequence (whole entry): T1 sequence (P04150 whole entry)
# Procedure, shortened: (§2)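 Human foreskin fibroblasts grown in Iscove's medium with 10% charcoal/dextran-treated FBS, plated at 20000/well two days before. Medium replaced, then compound (0.4% DMSO final) and recombinant human IL-1 (1 ng/mL final) added. 18–24 h at 37 °C; IL-6 in medium quantified by electrochemiluminescence, DELFIA or ELISA. IC50 by four-parameter fit of duplicate 11-point curves. Efficacy relative to dexamethasone (100%); top concentration 2 μM.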
# [3] = target: T1, Glucocorticoid receptor; test: Transrepression activity at glucocorticoid receptor in human fibroblasts assessed as inhibition of IL-1-induced IL-6 production after 18 to 24 hrs; procedure, shortened: as §2
# [4] = target: T3, Mineralocorticoid receptor (Homo sapiens, UniProt P08235); test: Competitive binding affinity to mineralocorticoid receptor (unknown origin) expressed in baculovirus-infected cell system after 1 hr by fluorescence polarization assay in presence of tetramethylrhodamine-labeled dexamethasone; procedure, shortened: as §1
# T3 sequence (P08235 whole entry): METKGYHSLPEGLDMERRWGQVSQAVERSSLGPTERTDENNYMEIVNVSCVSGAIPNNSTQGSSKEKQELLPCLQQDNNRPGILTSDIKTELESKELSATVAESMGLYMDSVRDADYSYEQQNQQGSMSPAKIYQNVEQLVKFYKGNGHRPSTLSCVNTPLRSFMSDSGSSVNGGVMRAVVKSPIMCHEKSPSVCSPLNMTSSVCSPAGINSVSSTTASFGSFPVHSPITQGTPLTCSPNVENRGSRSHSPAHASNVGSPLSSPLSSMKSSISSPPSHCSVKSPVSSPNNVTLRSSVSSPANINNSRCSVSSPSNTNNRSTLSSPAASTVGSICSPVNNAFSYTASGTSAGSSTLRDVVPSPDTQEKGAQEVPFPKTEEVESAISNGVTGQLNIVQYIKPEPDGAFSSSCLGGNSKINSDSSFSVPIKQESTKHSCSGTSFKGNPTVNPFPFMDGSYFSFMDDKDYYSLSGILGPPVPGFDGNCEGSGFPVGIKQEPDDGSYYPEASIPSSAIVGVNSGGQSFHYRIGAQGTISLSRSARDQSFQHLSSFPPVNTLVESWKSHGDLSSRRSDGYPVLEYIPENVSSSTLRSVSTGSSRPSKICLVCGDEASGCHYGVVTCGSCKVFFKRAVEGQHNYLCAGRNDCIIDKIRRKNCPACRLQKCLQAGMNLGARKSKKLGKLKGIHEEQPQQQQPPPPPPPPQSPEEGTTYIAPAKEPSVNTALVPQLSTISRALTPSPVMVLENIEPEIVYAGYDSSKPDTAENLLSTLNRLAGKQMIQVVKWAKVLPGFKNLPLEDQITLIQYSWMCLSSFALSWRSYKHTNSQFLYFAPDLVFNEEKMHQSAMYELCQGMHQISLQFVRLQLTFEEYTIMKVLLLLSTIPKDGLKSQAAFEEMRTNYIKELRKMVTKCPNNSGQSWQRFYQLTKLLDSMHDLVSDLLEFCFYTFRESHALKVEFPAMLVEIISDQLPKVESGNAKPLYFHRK
# [5] = target: T4, Progesterone receptor (Homo sapiens, UniProt P06401); test: Competitive binding affinity to progesterone receptor (unknown origin) expressed in baculovirus-infected cell system after 1 hr by fluorescence polarization assay in presence of tetramethylrhodamine-labeled RU-486
# T4 sequence (P06401 whole entry): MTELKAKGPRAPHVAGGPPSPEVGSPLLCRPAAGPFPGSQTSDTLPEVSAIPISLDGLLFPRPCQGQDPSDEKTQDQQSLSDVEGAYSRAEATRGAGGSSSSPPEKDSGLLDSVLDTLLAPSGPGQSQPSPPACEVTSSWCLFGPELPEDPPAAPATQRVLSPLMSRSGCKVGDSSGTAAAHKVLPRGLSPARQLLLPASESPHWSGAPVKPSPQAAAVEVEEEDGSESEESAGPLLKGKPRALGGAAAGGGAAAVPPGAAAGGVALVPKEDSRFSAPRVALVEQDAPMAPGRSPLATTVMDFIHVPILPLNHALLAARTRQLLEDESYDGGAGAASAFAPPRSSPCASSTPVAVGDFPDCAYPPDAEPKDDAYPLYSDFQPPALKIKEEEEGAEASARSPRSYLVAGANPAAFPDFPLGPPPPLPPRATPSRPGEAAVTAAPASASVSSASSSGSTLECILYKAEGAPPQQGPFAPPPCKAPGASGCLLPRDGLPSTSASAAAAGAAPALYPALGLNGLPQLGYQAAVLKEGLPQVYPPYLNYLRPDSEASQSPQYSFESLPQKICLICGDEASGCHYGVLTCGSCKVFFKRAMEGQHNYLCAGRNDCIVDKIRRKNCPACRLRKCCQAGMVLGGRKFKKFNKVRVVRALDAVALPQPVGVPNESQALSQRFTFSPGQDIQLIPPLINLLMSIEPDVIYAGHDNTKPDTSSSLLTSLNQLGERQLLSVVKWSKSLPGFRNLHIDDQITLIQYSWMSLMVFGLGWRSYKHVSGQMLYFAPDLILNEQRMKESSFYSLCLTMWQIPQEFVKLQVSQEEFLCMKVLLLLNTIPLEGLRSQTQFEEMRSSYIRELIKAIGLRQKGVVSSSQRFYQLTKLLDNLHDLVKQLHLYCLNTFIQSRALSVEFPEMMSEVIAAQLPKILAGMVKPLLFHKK
# Procedure, shortened: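 PR from lysate of insect cells infected with receptor baculovirus alone, diluted 13-fold. Probe 5 nM tetramethylrhodamine-labeled RU-486 in pH 7.4 TES/KCl/molybdate buffer with 1% DMSO. 1 h at room temperature in the dark, then fluorescence polarization (ex 550/em 580 nm). Background set with 2 μM RU-486. IC50 from duplicate 11-point curves, four-parameter logistic fit, mean of at least two determinations.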
# [6] = target: T2, Glucocorticoid receptor (Homo sapiens); test: Agonist activity at glucocorticoid receptor in human […] cells assessed as suppression of vitamin D-induced osteocalcin production at 2 uM after 48 hrs by Gla-type osteocalcin ELISA relative to dexomethasone; format: cell-based
# Procedure, shortened: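 MG-63 human osteosarcoma cells plated at 20000/well in DMEM/F-12 with 1% charcoal-filtered FBS and 10 μg/mL vitamin C. Medium refreshed next day, then vitamin D (10 nM final) added with compound (2 × 10−6 to 10−10 M), duplicates. Incubated 48 h at 37 °C; supernatant osteocalcin measured by Gla-type ELISA. Vitamin D-only wells = 100%. Max efficacy at 2 μM is relative to dexamethasone (100%).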
# [7] = target: T2, Glucocorticoid receptor (Homo sapiens); test: Agonist activity at glucocorticoid receptor in human HeLa cells transfected with luciferase gene linked to MMTV promoter assessed as induction of luciferase transactivation activity at 2 uM after 6 hrs by luminescence assay; format: cell-based
# Procedure, shortened: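 HeLa cells stably carrying an MMTV-luciferase construct, plated the day before at 25000/well in DMEM with 3% FBS. Medium replaced, then compound added (0.2% DMSO final); 1 μM dexamethasone wells = 100% induction, vehicle = background. Incubated 6 h at 37 °C, 5% CO2. Luminescence read after lysis; activation expressed as % of positive control. Top concentration 2 μM.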
Compound,IC50 [1],Emax [2],IC50 [3],IC50 [4],IC50 [5],Emax [6],Emax [7]
Cc1ccc(F)cc1C(C)(C)CC(O)(Cc1cc2nc(-c3ccccc3)cnc2[nH]1)C(F)(F)F (configuration not stated),0.011 µM,82%,0.17 µM,> 2 µM,> 2 µM,–,–
CC(C)(C[C@@](O)(Cc1cc2ccncc2[nH]1)C(F)(F)F)c1cc(F)ccc1O,–,–,–,–,–,68%,–
COc1ccc(-c2cncnc2)cc1C(C)(C)C[C@@](O)(Cc1cc2ccncc2[nH]1)C(F)(F)F,–,–,–,–,–,45%,–
Cc1ccc(F)cc1C(C)(C)CC(O)(Cc1cc2nc(C(C)C)ncc2[nH]1)C(F)(F)F (racemic),0.026 µM,50%,0.56 µM,> 2 µM,> 2 µM,–,–
Cc1ccc(F)cc1C(C)(C)CC(O)(Cc1cc2nc(N3CCCC3)ncc2[nH]1)C(F)(F)F (racemic),0.018 µM,76%,0.13 µM,> 2 µM,> 2 µM,–,–
Cc1ccc(F)cc1C(C)(C)CC(O)(Cc1cc2nc(N3CCOCC3)ncc2[nH]1)C(F)(F)F (racemic),0.005 µM,84%,0.015 µM,0.17 µM,1.4 µM,–,–
COc1ccc(F)cc1C(C)(C)CC(O)(Cc1cc2ncncc2[nH]1)C(F)(F)F (racemic),0.009 µM,85%,0.021 µM,> 2 µM,> 2 µM,–,5%
CC(C)(CC(O)(Cc1cc2ncncc2[nH]1)C(F)(F)F)c1cc(F)ccc1O (racemic),0.007 µM,–,0.011 µM,1.15 µM,> 2 µM,42%,–
Cc1ccccc1C(C)(C)CC(O)(Cc1cc2ncncc2[nH]1)C(F)(F)F (racemic),0.013 µM,69%,0.044 µM,1.1 µM,> 2 µM,–,–
CC(C)(CC(O)(Cc1cc2ncncc2[nH]1)C(F)(F)F)c1cc(F)cc2c1OCC2 (racemic),0.007 µM,78%,0.024 µM,1.3 µM,1.4 µM,26%,–
CC(C)(CC(O)(Cc1cc2ncncc2[nH]1)C(F)(F)F)c1ccccc1S(C)(=O)=O (racemic),0.024 µM,92%,0.021 µM,> 2 µM,> 2 µM,43%,–
CC(C)(CC(O)(Cc1cc2ncncc2[nH]1)C(F)(F)F)c1cccc(S(C)(=O)=O)c1 (racemic),0.84 µM,–,–,> 2 µM,> 2 µM,–,–
Cc1ccc(F)cc1C(C)(C)CC(O)(Cc1cc2cnncc2[nH]1)C(F)(F)F (racemic),0.003 µM,–,0.005 µM,0.083 µM,0.49 µM,81%,–
COc1ccc(F)cc1C(C)(C)CC(O)(Cc1cc2cncnc2[nH]1)C(F)(F)F (racemic),0.004 µM,82%,0.01 µM,0.16 µM,1.45 µM,–,–
Cc1ccc(F)cc1C(C)(C)CC(O)(Cc1cc2nccnc2[nH]1)C(F)(F)F (racemic),0.057 µM,–,> 2 µM,> 2 µM,> 2 µM,–,–
